pIC50: −log10 of the molar value.
Tests used:
mTOR enzyme = mTOR enzyme (Homo sapiens, UniProt P42345); test: mTOR enzyme assay; format: biochemical; conditions: for Selectivity: PI3Kα IC50 relative to mTOR IC50 (table column); for inhibitory activity against mTOR (in words): derivatives with a para-substituent group on R3
PI3Kα (p110α/p85α) = PI3Kα (p110α/p85α) (Homo sapiens, UniProt P42336); test: PI3Kα enzyme assay; format: biochemical
Outline: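 Purchased recombinant PI3K enzyme (α, β, δ as p110/p85α; γ as p120γ) was mixed with the PIP2:3PS lipid substrate, and the reaction was started with ATP from a 250 µM solution. Luminescence was read by ADP-Glo. Inhibition was normalised to DMSO and no-enzyme controls, with IC50 averaged over two runs.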

Sequence of PI3Kα (p110α/p85α) (P42336 whole entry): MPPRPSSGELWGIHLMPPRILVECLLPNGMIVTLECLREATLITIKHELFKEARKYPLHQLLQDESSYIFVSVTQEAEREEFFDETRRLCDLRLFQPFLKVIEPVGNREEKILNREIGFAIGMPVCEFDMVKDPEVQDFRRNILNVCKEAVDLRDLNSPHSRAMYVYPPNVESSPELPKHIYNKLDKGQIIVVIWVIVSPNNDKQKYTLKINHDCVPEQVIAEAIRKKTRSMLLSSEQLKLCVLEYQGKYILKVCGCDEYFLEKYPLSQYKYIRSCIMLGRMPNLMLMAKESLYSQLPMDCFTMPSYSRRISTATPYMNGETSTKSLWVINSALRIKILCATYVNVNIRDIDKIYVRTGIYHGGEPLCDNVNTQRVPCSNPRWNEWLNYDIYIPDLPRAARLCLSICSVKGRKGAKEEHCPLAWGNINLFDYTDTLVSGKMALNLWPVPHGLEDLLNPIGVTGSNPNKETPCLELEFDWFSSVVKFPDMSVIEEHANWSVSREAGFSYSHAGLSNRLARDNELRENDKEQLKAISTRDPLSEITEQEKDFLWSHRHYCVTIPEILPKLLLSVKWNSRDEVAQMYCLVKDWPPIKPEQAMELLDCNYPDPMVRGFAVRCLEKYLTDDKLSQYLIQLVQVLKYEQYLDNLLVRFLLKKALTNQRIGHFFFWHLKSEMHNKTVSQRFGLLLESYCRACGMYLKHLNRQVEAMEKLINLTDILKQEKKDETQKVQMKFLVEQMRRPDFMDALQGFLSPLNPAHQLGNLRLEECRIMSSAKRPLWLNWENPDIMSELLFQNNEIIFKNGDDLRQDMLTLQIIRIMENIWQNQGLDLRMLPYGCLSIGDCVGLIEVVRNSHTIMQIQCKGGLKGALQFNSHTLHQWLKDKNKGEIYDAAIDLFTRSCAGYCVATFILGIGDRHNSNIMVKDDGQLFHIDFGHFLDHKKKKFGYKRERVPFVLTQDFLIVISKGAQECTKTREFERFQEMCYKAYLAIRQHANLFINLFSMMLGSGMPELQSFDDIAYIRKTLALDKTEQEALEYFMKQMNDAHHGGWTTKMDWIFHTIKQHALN
Sequence of PI3Kα (p110α/p85α) (P27986 whole entry partner): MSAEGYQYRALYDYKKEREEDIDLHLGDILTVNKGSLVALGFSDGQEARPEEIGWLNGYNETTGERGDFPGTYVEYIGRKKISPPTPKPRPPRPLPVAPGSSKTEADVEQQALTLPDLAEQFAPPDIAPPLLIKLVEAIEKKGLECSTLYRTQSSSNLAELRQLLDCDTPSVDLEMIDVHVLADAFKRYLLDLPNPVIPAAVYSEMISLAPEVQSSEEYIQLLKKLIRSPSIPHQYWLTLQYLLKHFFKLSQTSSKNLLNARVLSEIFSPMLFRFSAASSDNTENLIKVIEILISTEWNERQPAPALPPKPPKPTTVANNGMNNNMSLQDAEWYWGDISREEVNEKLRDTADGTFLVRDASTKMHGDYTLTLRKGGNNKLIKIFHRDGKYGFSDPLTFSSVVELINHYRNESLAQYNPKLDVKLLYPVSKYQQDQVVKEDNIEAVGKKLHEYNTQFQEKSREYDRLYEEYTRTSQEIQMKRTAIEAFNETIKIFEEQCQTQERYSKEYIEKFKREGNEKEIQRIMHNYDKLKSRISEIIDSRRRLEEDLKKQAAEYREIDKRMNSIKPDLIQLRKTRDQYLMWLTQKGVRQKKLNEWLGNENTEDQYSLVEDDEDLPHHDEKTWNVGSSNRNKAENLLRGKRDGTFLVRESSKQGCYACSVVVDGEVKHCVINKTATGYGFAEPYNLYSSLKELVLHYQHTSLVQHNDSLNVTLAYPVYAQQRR

Row | Compound | pIC50 (mTOR enzyme) | Selectivity (mTOR enzyme) | inhibition at 10 µM (mTOR enzyme; read-out: mTOR enzyme inhibition rate) | pIC50 (PI3Kα (p110α/p85α)) | inhibitory activity against mTOR (in words) (mTOR enzyme)
1 | COCCCSc1nc2n(n1)C(c1cccc(OC)c1)C(C(=O)Nc1cccnc1)=C(C)N2 (stereo not shown) [1a, 7-(3-Methoxyphenyl)-2-((3-Methoxypropyl)Thio)-5-Methyl-N-(Pyridin-3-yl)-4,7-Dihydro-[1,2,4]Triazolo[1,5-a]Pyrimidine-6-Carboxamide] | 6.78 | 9 | 91.8% | 5.80 | –
2 | COc1cccc(C2C(C(=O)Nc3cccnc3)=C(C)Nc3nc(SCCC4OCCO4)nn32)c1 (stereo not shown) [1b, 2-((2-(1,3-Dioxolan-2-yl)Ethyl)Thio)-7-(3-Methoxyphenyl)-5-Methyl-N-(Pyridin-3-yl)-4,7-Dihydro-[1,2,4]Triazolo[1,5-a]Pyrimidine-6-Carboxamide] | 7.30 | 16 | – | 6.10 | –
3 | COC(=O)CCSc1nc2n(n1)C(c1cccc(OC)c1)C(C(=O)Nc1cccc(F)c1)=C(C)N2 (stereo not shown) [2b, Methyl 3-((6-((3-Fluorophenyl)Carbamoyl)-7-(3-Methoxyphenyl)-5-Methyl-4,7-Dihydro-[1,2,4]Triazolo[1,5-a]Pyrimidin-2-yl)Thio)Propanoate] | 6.91 | 4 | – | 6.36 | –
4 | COC(=O)CCSc1nc2n(n1)C(c1cccc(OC)c1)C(C(=O)Nc1ccc(OC)cc1)=C(C)N2 (stereo not shown) [2c, Methyl 3-((7-(3-Methoxyphenyl)-6-((4-Methoxyphenyl)Carbamoyl)-5-Methyl-4,7-Dihydro-[1,2,4]Triazolo[1,5-a]Pyrimidin-2-yl)Thio)Propanoate] | 6.86 | 8 | – | 5.98 | –
5 | COC(=O)CCSc1nc2n(n1)C(c1cccc(OC)c1)C(C(=O)Nc1cccc(C(C)=O)c1)=C(C)N2 (stereo not shown) [2d, Methyl 3-((6-((3-Acetylphenyl)Carbamoyl)-7-(3-Methoxyphenyl)-5-Methyl-4,7-Dihydro-[1,2,4]Triazolo[1,5-a]Pyrimidin-2-yl)Thio)Propanoate] | 7.64 | 10 | – | 6.64 | –
6 | COC(=O)CCSc1nc2n(n1)C(c1cccc(OC)c1)C(C(=O)Nc1ccc(C(C)=O)cc1)=C(C)N2 (stereo not shown) [2e, Methyl 3-((6-((4-Acetylphenyl)Carbamoyl)-7-(3-Methoxyphenyl)-5-Methyl-4,7-Dihydro-[1,2,4]Triazolo[1,5-a]Pyrimidin-2-yl)Thio)Propanoate] | 7.14 | 4 | – | 6.60 | –
7 | COc1cccc(C2C(C(=O)Nc3cncc(C)c3)=C(C)Nc3nc(SCCC4OCCO4)nn32)c1 (stereo not shown) [2f, 2-((2-(1,3-Dioxolan-2-yl)Ethyl)Thio)-7-(3-Methoxyphenyl)-5-Methyl-N-(5-Methylpyridin-3-yl)-4,7-Dihydro-[1,2,4]Triazolo[1,5-a]Pyrimidine-6-Carboxamide] | 7.55 | 7 | – | 6.71 | –
8 | COc1cccc(C2C(C(=O)Nc3cccc(F)c3)=C(C)Nc3nc(SCCC4OCCO4)nn32)c1 (stereo not shown) [2g, 2-((2-(1,3-Dioxolan-2-yl)Ethyl)Thio)-N-(3-Fluorophenyl)-7-(3-Methoxyphenyl)-5-Methyl-4,7-Dihydro-[1,2,4]Triazolo[1,5-a]Pyrimidine-6-Carboxamide] | 6.50 | 3 | – | 6.07 | –
9 | COc1ccc(NC(=O)C2=C(C)Nc3nc(SCCC4OCCO4)nn3C2c2cccc(OC)c2)cc1 (stereo not shown) [2h, 2-((2-(1,3-Dioxolan-2-yl)Ethyl)Thio)-7-(3-Methoxyphenyl)-N-(4-Methoxyphenyl)-5-Methyl-4,7-Dihydro-[1,2,4]Triazolo[1,5-a]Pyrimidine-6-Carboxamide] | 6.44 | 9 | – | 5.49 | –
10 | COc1cccc(C2C(C(=O)Nc3cccc(C(C)=O)c3)=C(C)Nc3nc(SCCC4OCCO4)nn32)c1 (stereo not shown) [2i, 2-((2-(1,3-Dioxolan-2-yl)Ethyl)Thio)-N-(3-Acetylphenyl)-7-(3-Methoxyphenyl)-5-Methyl-4,7-Dihydro-[1,2,4]Triazolo[1,5-a]Pyrimidine-6-Carboxamide] | 7.04 | 29 | – | 5.57 | –
11 | COc1cccc(C2C(C(=O)Nc3ccc(C(C)=O)cc3)=C(C)Nc3nc(SCCC4OCCO4)nn32)c1 (stereo not shown) [2j, 2-((2-(1,3-Dioxolan-2-yl)Ethyl)Thio)-N-(4-Acetylphenyl)-7-(3-Methoxyphenyl)-5-Methyl-4,7-Dihydro-[1,2,4]Triazolo[1,5-a]Pyrimidine-6-Carboxamide] | 6.74 | 5 | – | 6.02 | –
12 | COC(=O)CCSc1nc2n(n1)C(c1cccc(O)c1)C(C(=O)Nc1cncc(C)c1)=C(C)N2 (stereo not shown) [3a, Methyl 3-((7-(3-Hydroxyphenyl)-5-Methyl-6-((5-Methylpyridin-3-yl) Carbamoyl)-4,7-Dihydro-[1,2,4] Triazolo[1,5-a]Pyrimidin-2-yl)Thio)Propanoate] | 6.59 | 14 | – | 5.45 | –
13 | COC(=O)CCSc1nc2n(n1)C(c1ccc(O)cc1)C(C(=O)Nc1cncc(C)c1)=C(C)N2 (stereo not shown) [3b, Methyl 3-((7-(4-Hydroxyphenyl)-5-Methyl-6-((5-Methylpyridin-3-yl) Carbamoyl)-4,7-Dihydro-[1,2,4]Triazolo[1,5-a]Pyrimidin-2-yl)Thio)Propanoate] | 5.66 | >5 | – | < 5.00 | low inhibitory activity against mTOR
14 | COC(=O)CCSc1nc2n(n1)C(c1ccccc1)C(C(=O)Nc1cncc(C)c1)=C(C)N2 (stereo not shown) [3c, Methyl 3-((5-Methyl-6-((5-Methylpyridin-3-yl)carbamoyl)-7-Phenyl-4,7- Dihydro-[1,2,4]Triazolo[1,5-a]Pyrimidin-2-yl)Thio)Propanoate] | 6.61 | 3 | – | 6.15 | –
15 | COC(=O)CCSc1nc2n(n1)C(c1ccc(C)cc1)C(C(=O)Nc1cncc(C)c1)=C(C)N2 (stereo not shown) [3d, Methyl 3-((5-Methyl-6-((5-Methylpyridin-3-yl)Carbamoyl)-7-(p-Tolyl)-4,7 -Dihydro-[1,2,4]Triazolo[1,5-a]Pyrimidin-2-yl)Thio)Propanoate] | 6.03 | 8 | – | 5.13 | low inhibitory activity against mTOR
16 | COC(=O)CCSc1nc2n(n1)C(c1ccccc1C)C(C(=O)Nc1cncc(C)c1)=C(C)N2 (stereo not shown) [3e, Methyl 3-((5-Methyl-6-((5-Methylpyridin-3-yl)Carbamoyl)-7-(o-Tolyl)-4,7-Dihydro-[1,2,4]Triazolo[1,5-a]pyrimidin-2-yl)Thio)Propanoate] | 6.32 | 6 | – | 5.56 | –
17 | COC(=O)CCSc1nc2n(n1)C(c1cc(C)cc(C)c1)C(C(=O)Nc1cncc(C)c1)=C(C)N2 (stereo not shown) [3f, Methyl 3-((7-(3,5-Dimethylphenyl)-5-Methyl-6-((5-Methylpyridin-3-yl) Carbamoyl)-4,7-Dihydro-[1,2,4]Triazolo[1,5-a]Pyrimidin-2-yl)Thio)Propanoate] | 6.28 | 0.8 | – | 6.36 | –
18 | COC(=O)CCSc1nc2n(n1)C(c1ccc(F)cc1)C(C(=O)Nc1cncc(C)c1)=C(C)N2 (stereo not shown) [3g, Methyl 3-((7-(4-Fluorophenyl)-5-Methyl-6-((5-Methylpyridin-3-yl)carbamoyl)-4,7-Dihydro-[1,2,4] Triazolo[1,5-a]Pyrimidin-2-yl)Thio)Propanoate] | 5.75 | >6 | – | < 5.00 | low inhibitory activity against mTOR
19 | COC(=O)CCSc1nc2n(n1)C(c1cccc(F)c1)C(C(=O)Nc1cncc(C)c1)=C(C)N2 (stereo not shown) [3h, Methyl 3-((7-(3-Fluorophenyl)-5-Methyl-6-((5-Methylpyridin-3-yl)Carbamoyl)-4,7-Dihydro-[1,2,4] Triazolo[1,5-a]Pyrimidin-2-yl)Thio)Propanoate] | 6.49 | 2 | – | 6.13 | –

Reference: paper PMC7220363 (Drug Design, Development and Therapy, 2020)
